PLAP activator: PLAP enzyme activators, biochemical, luminescence, HTS. purified PLAP enzyme, luminescent substrate read-out; hits give high values. hit rate 1.2% among 96,000. AID 696, 2007. Alkaline phosphatase, placental type (Homo sapiens), P05187. activation fold at 20 µM; in the data active = activation fold above about 2
HePTP inh: inhibitors of human HePTP phosphatase, primary screen, biochemical, absorbance, leukemia target; Tyrosine-protein phosphatase non-receptor type 7 (Homo sapiens), P35236; recombinant HePTP phosphatase activity, OD absorbance; inhibition, % at 20 µM; hit rate 0.64% among 110,000; AID 521, 2006; in the data active = inhibition above about 50%;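 note: plate controls were vehicle for no effect and reference inhibitor for full effect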
Target sequence (P35236 whole entry, looked up): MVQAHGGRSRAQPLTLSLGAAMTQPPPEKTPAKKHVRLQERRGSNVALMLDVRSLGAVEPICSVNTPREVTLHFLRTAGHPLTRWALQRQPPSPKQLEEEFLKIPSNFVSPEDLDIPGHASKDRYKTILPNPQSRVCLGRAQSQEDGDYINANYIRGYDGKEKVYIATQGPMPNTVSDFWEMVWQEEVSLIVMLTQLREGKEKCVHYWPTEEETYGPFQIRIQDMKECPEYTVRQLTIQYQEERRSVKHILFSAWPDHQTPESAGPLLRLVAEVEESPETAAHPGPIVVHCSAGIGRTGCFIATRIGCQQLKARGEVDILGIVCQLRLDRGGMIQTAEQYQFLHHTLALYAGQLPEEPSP
tolC growth inh: growth inhibitors of E. coli tolC mutant, primary screen, strain BW25113 ΔtolC::kan, 384-well | OD615 | growth inhibition, % at 10 µM (by protocol) | hit rate 2.2% among 65,000 | AID 573, 2007;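 active = growth inhibition at or above a cutoff equal to the mean over every tested compound plus 3 SD, cut at about 60% in these data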;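 note: growth measured after 20 h incubation at 37 °C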
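Doses: one dose of 10 µM final / Material: E. coli BW25113 ΔtolC::kan, tolC deletion mutant strain / Buffer or medium: LB with kanamycin 50 µg/mL / Evaluation: percent growth inhibition / Detection: optical density read at 615 nm / Incubation: 37 °C, 20 h exposure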
PostGolgi yeast: phenotypic screen on post-Golgi transport, primary screen. post-Golgi transport phenotypic cell assay. inhibition, % at 10 µM. hit rate 0.9% among 98,000;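 note: yeast cells grown in 1536-well plates; yeast grown about 18 h at 30C before absorbance read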
PostGolgi ctrl: growth inhibition of yeast control strain, primary screen, counter-screen for post-Golgi transport modulator project. efflux-deficient yeast background strain, growth absorbance A615, 16 h. inhibition, % at 10 µM. hit rate 5% among 98,000
Ecoli WT expand: growth inhibitors of wild-type E. coli, primary screen, strain BW25113, expanded library, OD600; AID 710, 2007; OD600 absorbance; growth inhibition, % at 100 µM; hit rate 0.15% among 98,000;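 active = growth inhibition above about 50% at one test dose, limit read from the data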;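 note: growth measured after 20 h incubation at 37 °C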
* hit, by the source's call; . = no result shown. Hits are enriched below; roughly 5.4% of the tested compounds scored in any of these assays. Cut-off read from the data, not from the text of the source, unless noted: active = inhibition above about 30%; inactive = the rest.

SMILES	PLAP activator	HePTP inh	tolC growth inh	PostGolgi yeast	PostGolgi ctrl	Ecoli WT expand
Cc1cc(C)c(C)c(S(=O)(=O)N2C(=S)NC(=O)C2CC(C)C)c1C (stereo not given)	1.1	.	.	1	33*	5
O=C(O)CCCCCN1C(=O)C(=O)/C(=C(/O)c2ccc(Cl)cc2)C1c1ccc2c(c1)OCO2 (stereo not given)	.	-6	.	.	.	.
Cc1ccc2[nH]c(C(=O)N/N=C/c3ccc4c(c3)OCO4)c(-c3ccccc3)c2c1	.	4	.	.	.	.
Cc1ccc(C)c(N2CCN(C(=O)c3ccc(NS(=O)(=O)c4c(C)noc4C)cc3)CC2)c1	1.3	-11	80*	4	14	-18
Nc1c2c3c(c(Cl)ccc3[nH]c1=O)C(=O)c1ccccc1-2	.	103*	.	.	.	.
O=c1nc2c(-c3ccccc3F)n[nH]n2c2ccccc12	0.9	5	0	-4	25	-2
Cc1c(C(=O)Nc2ccc(Cl)cn2)oc2ccccc12	.	1	-8	7	31*	-7
CCOC(=O)c1[nH]cnc1C(=O)Nc1ccccn1	1.8	4	-6	1	24	2
Cc1[nH]c2c(C)cccc2c1CCNC(=O)c1ccc2c(c1[N+](=O)[O-])C(=O)c1ccccc1C2=O	1.4	.	.	11	40*	-8
O=C(Nc1ccc(Cn2cccn2)cc1)c1ccc(COc2ccccc2Br)cc1	0.9	.	.	-8	32*	-14
CCc1nc(SCC(=O)N2CCC(Cc3ccccc3)CC2)c2c(=O)n(C)c(=O)n(C)c2n1	1.2	.	.	19	40*	-6
COc1ccc(S(=O)(=O)NCCSc2ccc(C)cc2)cc1OC	1.2	-16	6	-6	0	-7
Cc1ccc(C)c(N2CCN(C(=O)C3CCN(S(=O)(=O)c4c(C)noc4C)CC3)CC2)c1	.	1	16	.	.	.
O=C1/C(=C\c2cc3c(cc2[N+](=O)[O-])OCO3)SC(=S)N1c1ccccc1	.	-3	.	.	.	.
CCN(CC)CCNc1c2c(c(C#N)c3nc4ccccc4n13)CCCC2	1.9	.	.	22	46*	-4
COc1ccc(C(=O)NCCSCc2ccccc2C)cc1	0.9	.	.	-2	19	11
CC(=O)NC1=NN(C(C)=O)C(c2ccccc2F)S1 (stereo not given)	.	-10	.	.	.	.
CCOC(=O)CSC1=C(C#N)C(c2ccccc2OCC)C(C(=O)OCC)C(=O)N1 (stereo not given)	1.7	5	18	7	1	5
CC(=O)OCc1nc2ccccc2s1	0.8	.	.	-16	15	4
Cc1ccc2c(Cl)c(C(=O)Nc3cc(Cl)ccc3C)sc2c1	.	2	.	.	.	.
CC1CCN(S(=O)(=O)c2cccc(C(=O)NCc3cccs3)c2)CC1	0.8	10	62*	22	24	-7
CCOc1ccc(C2C=C(c3ccc(C)cc3)Nc3nnnn32)cc1 (stereo not given)	0.8	2	-1	8	2	-5
O=C(NCc1ccco1)c1ccc(Cn2c(=O)c3sccc3n(Cc3cccc(F)c3)c2=O)cc1	1.6	.	.	-6	38*	-18
Cc1ccc(S(=O)(=O)NCCSCc2ccccc2)cc1	.	.	.	-1	16	0
O=C(Nc1nncs1)c1sc2ccccc2c1Cl	.	12	.	.	.	.
SMILES	PLAP activator	HePTP inh	tolC growth inh	PostGolgi yeast	PostGolgi ctrl	Ecoli WT expand
Cc1occc1-c1nnc(SCC(=O)Nc2nccs2)n1Cc1ccco1	1.1	3	1	-4	36*	4
O=C1c2ccc3c4c(ccc(c24)C(=O)N1Nc1ccccc1)CC3	.	1	.	.	.	.
CCC(C)(C)n1nnnc1C(c1cccs1)N1CCc2ccccc21 (stereo not given)	0.9	48	59	-4	23	-9
CCCN1C(=O)/C(=C/c2ccc(C)o2)SC1=Nc1ccc(OC)cc1	1.1	.	.	4	9	-7
COC(=O)CSc1nc2ccc(NC(=O)CSc3nnnn3Cc3ccccc3)cc2s1	0.9	1	7	10	36*	-9
CC(=O)C1(Nc2ccccc2)CC(C)=NN1C(=O)c1ccccc1 (stereo not given)	.	-15	.	.	.	.
C=CCn1c(SCC(=O)N2CCN(C(=O)c3ccco3)CC2)nc2sc(CC)cc2c1=O	1.8	-5	5	3	-4	-5
COc1ccc(NS(=O)(=O)c2ccc(OC)c(OC)c2)cc1	.	-11	.	.	.	.
COc1ccc(NC(=O)c2ccncc2)c(OC)c1	.	-1	.	.	.	.
CC(=O)OCCCNc1cc(N2CCCC2)ccc1[N+](=O)[O-]	.	1	.	.	.	.
COc1ccc(N2CCN(C(c3nnnn3CCc3ccccc3)C(C)C)CC2)cc1 (stereo not given)	0.9	3	14	9	35*	-6
Cc1ccc(Sc2nnc(Cc3ccccc3)c3ccccc23)cc1	0.9	.	.	9	34*	-6
CCOC(=O)c1cnn(-c2ccccc2)c1-n1cccc1C(=O)C(=O)Nc1ccccc1	1.1	.	.	2	31*	-32
